Measured values published in PubChem BioAssay.
Active and inactive are the calls of the source.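 Rule for the calls, unless noted: active = NADPH fluorescence slope more negative than the mean of all samples by about 3 SD, 99.7% confidence; inactive = the rest.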

What was measured:
[1] = inhibitors of TNFa-induced NFkB p65 translocation, primary screen, imaging, HUVEC, MLSMR starter and 10KST1 sets (AID 438;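 active = inhibition above 20% together with a positive visual image hit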;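 note: compound added about 3h40 before a 20 min TNFalpha stimulation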;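 for inhibition: signal is the nuclear over cytoplasmic p65 intensity ratio per well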); details: HUVEC TNFa-induced p65 nuclear translocation; cell count: measured here: nuclei count (cytotoxicity indicator), at 2.08 µM; inhibition: at 2 µM, stronger effect = higher value, 0% TNFa-plus-vehicle, 100% no-TNFa wells
[2] = endothelial E-selectin expression blockers – imaging, HUVEC, immunofluorescence, MLSMR starter and 10KST1 sets, primary screen (AID 487;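 active = visually confirmed hit in the image check and inhibition above 20%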;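 for inhibition: signal is fraction of cell area covered by stained E-selectin grains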;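 for nuclei count: 100% = median nuclei count of all wells on the same plate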); details: HUVEC TNFalpha-induced E-selectin immunofluorescence imaging, at 2 µM; inhibition: stronger effect = higher value; nuclei count: measured here: cell number, toxicity
[3] = Primary imaging screen for DUSP6 inhibitors that restore phospho-Erk in transfected HeLa cells, chemical complementation (AID 609;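 active = compounds giving at least 50% inhibition in the cell-based MKP-3 phosphatase rescue imaging test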;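 for inhibition: phospho-Erk level distribution per well compared with pooled transfected vehicle control wells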); details: HeLa MKP-3 transfected, phospho-Erk imaging KS statistic, at 10 µM, cells stimulated with TPA for 15 min
[4] = target: Dual specificity protein phosphatase 6 (Homo sapiens) (UniProt Q16828); experiment: as above; details: HeLa MKP-3 transfected, phospho-Erk imaging KS statistic; at 10 µM; stronger effect = higher value; cells stimulated with TPA for 15 min
Sequence of Dual specificity protein phosphatase 6 (Homo sapiens) (Q16828 whole entry, looked up): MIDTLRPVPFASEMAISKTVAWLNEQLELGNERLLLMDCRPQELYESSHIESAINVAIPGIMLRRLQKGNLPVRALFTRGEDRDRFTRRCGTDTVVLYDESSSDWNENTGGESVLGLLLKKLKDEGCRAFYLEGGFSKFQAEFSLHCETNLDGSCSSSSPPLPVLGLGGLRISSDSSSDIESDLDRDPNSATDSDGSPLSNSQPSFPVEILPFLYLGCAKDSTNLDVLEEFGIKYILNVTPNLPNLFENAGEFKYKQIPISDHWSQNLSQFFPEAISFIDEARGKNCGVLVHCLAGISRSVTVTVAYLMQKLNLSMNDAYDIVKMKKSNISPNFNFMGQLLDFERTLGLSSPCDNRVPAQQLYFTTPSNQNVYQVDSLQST

[5] = target: Voltage-gated potassium channel subunit beta-2 (Rattus norvegicus) (UniProt P62483); experiment: inhibitors of rat Kvbeta2 reductase activity – biochemical, NADPH fluorescence, primary screen (AID 622;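 active = fluorescence slope higher than the sample average by over 3 SD, cut at about -0.22 in these data, passing the limit was not always enough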;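 note: slope of raw intensity against log time taken from 70 to 1610 s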); details: recombinant KvBeta, 4-cyanobenzaldehyde reduction, at 10 µM, stronger effect = higher value
Sequence of Voltage-gated potassium channel subunit beta-2 (Rattus norvegicus) (P62483 whole entry, looked up): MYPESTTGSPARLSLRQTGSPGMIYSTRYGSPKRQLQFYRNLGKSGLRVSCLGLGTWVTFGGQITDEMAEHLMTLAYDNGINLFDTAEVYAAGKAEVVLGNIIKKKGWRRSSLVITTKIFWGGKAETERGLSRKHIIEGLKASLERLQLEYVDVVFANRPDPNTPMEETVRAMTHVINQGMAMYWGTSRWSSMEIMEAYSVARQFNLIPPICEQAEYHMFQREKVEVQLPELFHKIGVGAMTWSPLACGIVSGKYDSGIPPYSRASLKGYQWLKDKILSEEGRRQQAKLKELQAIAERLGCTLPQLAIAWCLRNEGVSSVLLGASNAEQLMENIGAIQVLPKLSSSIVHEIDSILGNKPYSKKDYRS

[6] = target: Voltage-gated potassium channel subunit beta-2 (Rattus norvegicus) (UniProt P62483); experiment: enhancers of rat Kvbeta2 NADPH turnover – biochemical, NADPH fluorescence, primary screen (AID 623); details: Recombinant KvBeta, NADPH fluorescence decrease slope, 10 min; at 10 µM; stronger effect = lower value;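 note: fluorescence intensity change per second fitted from 20 to 320 s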
[7] = target: Alpha-2C adrenergic receptor (Homo sapiens) (UniProt P18825); experiment: compounds altering alpha2C-coupled GIRK flux – cell-based, HEK293 alpha2C/GIRK1/2, thallium flux, primary screen (AID 624;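 active = fluorescence slope after compound addition differing from the mean of all screened samples at 99.7% confidence, in either direction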;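 note: slope of fluorescence ratio to pre-addition baseline per second over 15 to 24 s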); details: thallium flux BTC fluorescence, at 10 µM, actives lie on both sides
Sequence of Alpha-2C adrenergic receptor (Homo sapiens) (P18825 whole entry, looked up): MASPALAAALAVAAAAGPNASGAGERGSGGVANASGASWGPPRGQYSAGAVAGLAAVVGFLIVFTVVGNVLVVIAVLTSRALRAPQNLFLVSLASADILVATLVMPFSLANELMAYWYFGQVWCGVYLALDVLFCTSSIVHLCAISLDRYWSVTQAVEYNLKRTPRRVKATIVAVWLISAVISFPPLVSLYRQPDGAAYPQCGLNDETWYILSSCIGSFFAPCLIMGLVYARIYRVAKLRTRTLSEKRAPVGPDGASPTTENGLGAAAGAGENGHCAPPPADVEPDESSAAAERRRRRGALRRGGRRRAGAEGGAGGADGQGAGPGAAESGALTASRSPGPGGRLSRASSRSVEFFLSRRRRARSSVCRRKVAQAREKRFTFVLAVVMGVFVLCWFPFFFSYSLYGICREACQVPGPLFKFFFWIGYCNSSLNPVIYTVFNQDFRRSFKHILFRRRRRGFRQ

[8] = inhibitors of larval lipid processing in zebrafish, primary screen, whole organism, PED6 fluorescence, gall bladder and intestine (AID 686;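 active = a full or partial loss of lipid-probe fluorescence in the fish gall bladder, intestine or both, judged by eye; inactive = no fluorescence loss, or compound toxic to the fish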;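 note: larvae 5 to 7 days old with five fish per well; signal comes from phospholipase A2 cleavage of quenched PED6 carried via bile; overnight exposure to compound and PED6 before scoring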); details: Zebrafish larvae PED6 lipid processing, fluorescence scoring; screened at 20 µM (by protocol)
In short: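 Also added: quenched phospholipase substrate PED6, 100 nM final, ingested by larvae; System: zebrafish larvae, 5-7 d; Quantity: 5 larvae per well; Compound: 20 µM single dose; Schedule: overnight compound and PED6 incubation; Read-out: visual per-well fluorescence inhibition score; Measured by: By-eye fluorescence microscopy; Medium: E3.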

[9] = loss of swimming-algae plug formation – whole organism, Chlamydomonas reinhardtii, WT vs cilia-less mutant, absorbance, 96-well, primary screen (AID 463189;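 active = inhibition at or above 50% relative to wild type and mutant plate controls; inactive = inhibition below 50%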;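 note: 0% = wild type cc124 cells in DMSO and 100% = ciliumless bld1 mutant cells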); details: Chlamydomonas reinhardtii gravitaxis, OD600 absorbance, 2 days; at 10 µM; stronger effect = higher value
[10] = measured here: cell density z-score
[11] = measured here: nuclear c-Myc green intensity z-score
[12] = measured here: nuclear pErk red intensity z-score, stronger effect = higher value

Row | SMILES | cell count [1] | inhibition [1] | inhibition [2] | nuclei count [2] [%] | z-score [3, 10] | z-score [3, 11] | z-score [3, 12] | inhibition [4] | fluorescence slope [5] | NADPH fluorescence slope [6] | slope [7] | outcome [8] | inhibition [9]
1 | COC(=O)CN1C2(C#N)CCCCC2CC2CCCCC21C#N (stereo not drawn) | 420 | -8.8% (inactive) | -128% (inactive) | 153 | -0.336 | -0.947 | -0.0966 | 3.66% (inactive) | -0.504 (inactive) | -9.5e-05 (inactive) | 0.00451 (inactive) | inactive | 45.5% (inactive)
2 | CCOC(=O)CSc1nc(N(C)C)nc(N(C)C#N)n1 | 570 | -6.8% (inactive) | -140% (inactive) | 113 | 0.476 | -0.876 | -1.19 | 5.57% (inactive) | -0.478 (inactive) | -0.00031 (inactive) | 0.00712 (inactive) | inactive | -9.74% (inactive)
3 | COc1cc(C2C(C#N)=C(N)Oc3cc(C)n(CCc4ccccc4)c(=O)c32)cc2c1OCO2 (stereo not drawn) | 331 | -2.4% (inactive) | -42.5% (inactive) | 165 | -0.617 | 1.54 | 1.26 | 11.4% (inactive) | -0.433 (inactive) | -0.000158 (inactive) | 0.00471 (inactive) | inactive | 11.9% (inactive)
4 | C=CCOc1nc2c(c(=O)n(Cc3ccc(Cl)c(Cl)c3)c(=O)n2C)n1C | 654 | 0.8% (inactive) | -39.8% (inactive) | 140 | 1.05 | 1.15 | -1.45 | -2.91% (inactive) | -0.492 (inactive) | -0.000116 (inactive) | 0.00594 (inactive) | inactive | -5.33% (inactive)
5 | Clc1ccc(-c2nn3c(-c4cccc(Cl)c4)nnc3s2)cc1 | 603 | -0.1% (inactive) | -90.1% (inactive) | 150 | -0.779 | 0.764 | -0.704 | -2.47% (inactive) | -0.42 (inactive) | -9.2e-05 (inactive) | 0.00631 (inactive) | inactive | 33% (inactive)
6 | Cc1ccc(C(=O)CSC2=C(C#N)C(c3ccco3)C3=C(CCCC3=O)N2)cc1 (stereo not drawn) | 333 | -7.4% (inactive) | -98.2% (inactive) | 165 | 1.35 | -1.13 | 0.366 | 1.42% (inactive) | -0.449 (inactive) | -0.000148 (inactive) | 0.00654 (inactive) | inactive | 8.93% (inactive)
7 | CCN1CC2=C(OC(N)=C(C#N)C2c2ccccc2)/C(=C\c2ccccc2)C1 (stereo not drawn) | 489 | -6.9% (inactive) | -190% (inactive) | 174 | 0.232 | -0.856 | 0.432 | 9.61% (inactive) | -0.332 (inactive) | -1.3e-05 (inactive) | 0.00402 (inactive) | active; no signal in intestine only | 14.6% (inactive)
8 | CC(C)C1Cc2c(sc3c2c(=O)n(Cc2ccccc2)c2nncn32)CO1 (stereo not drawn) | 557 | -4.6% (inactive) | -2.8% (inactive) | 115 | 1.56 | 0.421 | -0.614 | 9.61% (inactive) | -0.481 (inactive) | -0.000346 (inactive) | 0.00509 (inactive) | inactive | 8.24% (inactive)
9 | Cc1cc(C)nc(CC(N)=O)n1 | 623 | -3.1% (inactive) | 3.3% (inactive) | 142 | 0.214 | 0.0631 | 0.457 | 6.04% (inactive) | -0.508 (inactive) | -4e-05 (inactive) | 0.0046 (inactive) | inactive | 14.5% (inactive)
10 | CCOC(=O)CSc1nc(-c2ccncc2)ccc1C#N | 688 | -16.1% (inactive) | -23.4% (inactive) | 174 | -1.46 | -0.434 | 0.758 | -3.95% (inactive) | -0.355 (inactive) | -2e-05 (inactive) | 0.00882 (inactive) | inactive | -7.15% (inactive)
11 | CC(=O)c1cc2c(=O)c3ccccc3oc2nc1C | 564 | -7.4% (inactive) | 19.7% (inactive) | 151 | 0.231 | 1.31 | -0.249 | 26.5% (inactive) | -0.525 (inactive) | -4.9e-05 (inactive) | 0.00444 (inactive) | inactive | 46.5% (inactive)
12 | COc1cc(-n2c3nc4ccccc4nc3c3c(=O)n(Cc4ccco4)cnc32)cc(OC)c1OC | 308 | -15.2% (inactive) | -111% (inactive) | 168 | -1.73 | 0.447 | 0.876 | -3.5% (inactive) | -0.417 (inactive) | -0.000139 (inactive) | 0.00442 (inactive) | inactive | 3.2% (inactive)
13 | COc1ccc(N(CN2C(=O)C3C4C=CC(C4)C3C2=O)C(=O)c2ccco2)cc1 (stereo not drawn) | 541 | 2.9% (inactive) | -74.9% (inactive) | 117 | -1.56 | 1.43 | 1.11 | 1.6e-07% (inactive) | -0.58 (inactive) | -3.5e-05 (inactive) | 0.00619 (inactive) | inactive | -8.45% (inactive)
14 | CC(C)OC(=O)[C@H]1[C@H](c2ccc(Cl)cc2)[C@@](C#N)(C(N)=O)[C@@H]2C=CC(C(N)=O)=CN21 | 523 | -4.9% (inactive) | -24% (inactive) | 155 | 0.333 | 0.745 | -0.843 | 2.46% (inactive) | -0.335 (inactive) | 1.2e-05 (inactive) | 0.00427 (inactive) | inactive | 6.97% (inactive)
15 | CCOc1ccc(/C(O)=C2/C(=O)C(=O)N(CCN(C)C)C2c2ccccc2)cc1Cl (stereo not drawn) | 539 | -10.3% (inactive) | -64% (inactive) | 156 | 2.52 | 0.178 | -1.22 | 2.92% (inactive) | -0.502 (inactive) | -5.4e-05 (inactive) | 0.00531 (inactive) | inactive | 2.01% (inactive)
16 | COc1ccc(Oc2nc3c(c(=O)n(C)c(=O)n3C)n2Cc2cccc(OC)c2)cc1 | 468 | -1.9% (inactive) | -260% (inactive) | 162 | 1.97 | -0.65 | -2.21 | 26% (inactive) | -0.295 (inactive) | -1.2e-05 (inactive) | 0.00507 (inactive) | inactive | 31.4% (inactive)
17 | CCOC(=O)c1c(SC)nc(SC)c2c1CCC2 | 648 | -8.1% (inactive) | -63.6% (inactive) | 182 | 0.267 | 0.0457 | 1.4 | -5.62% (inactive) | -0.394 (inactive) | -4.6e-05 (inactive) | 0.00956 (inactive) | inactive | -10% (inactive)
18 | NS(=O)(=O)c1ccc(-c2ccc(C=NC3CCS(=O)(=O)C3)o2)cc1 (stereo not drawn) | 576 | 0.1% (inactive) | -53.9% (inactive) | 94 | -1.97 | 0.0247 | 1.53 | -4.7% (inactive) | -0.59 (inactive) | -5.6e-05 (inactive) | 0.00467 (inactive) | inactive | -10.3% (inactive)
19 | c1ccc(OCc2nn3c(C4CCCCC4)nnc3s2)cc1 | 633 | -8.1% (inactive) | -110% (inactive) | 167 | -0.542 | -0.363 | 1.81 | -6.06% (inactive) | -0.434 (inactive) | -0.000186 (inactive) | 0.00482 (inactive) | inactive | -1.22% (inactive)
20 | N#Cc1c(N)nc(SCc2ccccn2)c(C#N)c1-c1cccs1 | 526 | -6.5% (inactive) | -189% (inactive) | 176 | 0.739 | 1.34 | -0.969 | 4.25% (inactive) | -0.289 (inactive) | 1.5e-05 (inactive) | 0.00485 (inactive) | inactive | 1.02% (inactive)
21 | C=CCOn1c(=O)c(-c2cc3ccccc3o2)[n+]([O-])c2ccccc21 | 536 | -1.4% (inactive) | -41.6% (inactive) | 144 | -0.342 | 0.414 | -0.0488 | -8.76% (inactive) | -0.123 (inactive) | 1.7e-05 (inactive) | 0.00548 (inactive) | inactive | 18.3% (inactive)
22 | CCCSc1nc(C)c(CC(=O)OCC)c(=O)[nH]1 | 573 | -10.2% (inactive) | -162% (inactive) | 138 | -0.128 | -1.19 | 1.09 | 1.98% (inactive) | -0.508 (inactive) | -6e-05 (inactive) | 0.008 (inactive) | inactive | 6.42% (inactive)
23 | CC(C)C1C(C#N)=C(N)Oc2n[nH]c(C(C)(C)C)c21 (stereo not drawn) | 391 | -8.2% (inactive) | -118% (inactive) | 157 | 0.159 | 1.21 | -1.21 | -2.91% (inactive) | -0.429 (inactive) | -4.6e-05 (inactive) | 0.00626 (inactive) | inactive | -1.5% (inactive)
24 | COc1ccc(-c2ncncc2-c2csc(C)n2)c(O)c1 | 573 | -4.5% (inactive) | -141% (inactive) | 135 | 0.355 | -1.54 | -0.34 | 1.9e-07% (inactive) | -0.509 (inactive) | -3.3e-05 (inactive) | 0.00463 (inactive) | inactive | 3.68% (inactive)
25 | O=C1CCC(=O)N1CN(C(=O)c1ccco1)c1ccc(Cl)c(Cl)c1 | 481 | 1.1% (inactive) | -72.5% (inactive) | 125 | -1.21 | 0.938 | 0.134 | -3.5% (inactive) | -0.562 (inactive) | -2.3e-05 (inactive) | 0.00659 (inactive) | inactive | -12.3% (inactive)
26 | CCOC(=O)c1sc2c(c1C)c(=O)c(C(=O)OCC)cn2CC | 584 | -4.2% (inactive) | -79% (inactive) | 156 | -0.851 | -0.225 | 0.403 | 7.01% (inactive) | -0.376 (inactive) | 4.1e-06 (inactive) | 0.00559 (inactive) | inactive | -0.239% (inactive)
